Screening data as filed in PubChem.
Sampled rows, rich in hits. Any-hit rate of the full collection: about 4.1%.
KCNK3 block = human KCNK3 channel inhibition, primary screen; CHO-KCNK3 thallium flux, FluxOR fluorescence; stronger effect = lower value; B-score at 10 µM; AID 602410; 340,000 tested, 0.84% active;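 active = B-score under library mean minus 4 SD, starting fluorescence ratio at most library mean plus 5 SD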;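 note: more negative B-score means stronger inhibition of thallium flux through KCNK3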
hERG protect = shields human hERG channel from block by proarrhythmic agents | Q12809 | CHO-hERG, FluxOR thallium flux, dofetilide IC70 present | activation (rescue from dofetilide block), less the hit threshold, % at 10 µM | 310,000 tested, 0.51% active;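 active = activation above the mean of controls blocked by dofetilide plus 5 SD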;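 note: thallium influx through hERG after potassium depolarization seen as dye fluorescence rise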
KCNK9 block = blocks the human KCNK9 two-pore domain potassium channel. B-score at 10 µM. 310,000 tested, 1.2% active. Q9NPC2. HEK293 KCNK9, FluxOR thallium flux fluorescence; stronger effect = lower value;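 active = ratio B-score over 3 SD below the library mean, with starting fluorescence within 5 SD of its mean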;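 note: negative B-score means less thallium flux so channel inhibition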
Cl transport mod = modulates chloride dependent transport by human KCC2; Q9H2X9; B-score of Tl+ flux slope (higher = more flux/activation; lower = inhibition) at 10 µM; 190,000 tested, 2.2% active; AID 1456; KCC2 cells, thallium flux FluoZin-2 fluorescence;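 active = thallium flux slope and its plate-corrected score both differing from the plate sample mean at a set confidence after two filtering rounds, in either direction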;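 note: slope of fluorescence scaled to starting intensity during 10 to 20 s after thallium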
KCNQ1 inh = blocks the human KCNQ1 potassium channel. P51787. CHO-K1 KCNQ1, FluxOR thallium flux fluorescence; stronger effect = higher value. B-score at 10 µM. 310,000 tested, 1.3% active. AID 2642;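 active = compounds whose thallium flux B-score, printed positive for inhibition, exceeds three library SD while starting fluorescence stays within three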;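 note: channel opened by potassium depolarization with thallium stimulus after 20 min compound exposure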
KCNQ1 act = potentiates or activates the human KCNQ1 potassium channel; 310,000 tested, 0.35% active; P51787; B-score at 10 µM; CHO-K1 KCNQ1, thallium flux FluxOR fluorescence; stronger effect = higher value;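 active = fluorescence ratio B-score, a plate-corrected score, at least three library SD, with initial intensity B-score within 5 SD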
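Test system: CHO-K1 cells stably expressing KCNQ1 / Medium: assay buffer / Also added: depolarizing K+/Tl+ stimulus, K2SO4 and Tl2SO4 each 12.5 mM in 5x stock / Incubation: 90 min dye loading and 20 min compound exposure, both at room temperature / Signal: thallium influx via FluxOR fluorescence, kinetic imaging / Evaluation: B score of baseline-normalized fluorescence ratio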
KCNK9 block conf = human KCNK9 inhibitor confirmation | 4,900 tested, 43% active | inhibition, % at 10 µM | shares compounds with KCNK9 block | HEK293 KCNK9 cells, FluxOR thallium flux fluorescence;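 active = thallium signal inhibited by more than 5 SD of the compound-free buffer control wells, on both duplicate plates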;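 note: 0% = assay buffer control wells without compound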
Kir2-1 spec = selectivity of KCNK9 modulators against mouse Kir2.1; shares compounds with KCNK9 block; Kir2.1 cells, FluxOR thallium flux fluorescence; inhibition, % at 10 µM; 4,900 tested, 4% active;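 active = thallium signal drop more than 5 SD beyond the mean of the no-compound control wells, seen in both duplicate plates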;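 note: signal is fluorescence rise after thallium addition divided by baseline fluorescence; plate controls were assay buffer only for no effect and full block by chlorpromazine control for full effect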
KCNK9 uninduced = second counter-screen for KCNK9 modulators: effect in non-induced cells. shares compounds with KCNK9 block. non-induced KCNK9-HEK293, FluxOR thallium flux. inhibition, % at 10 µM. 4,900 tested, 40% active;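 active = thallium signal drop beyond 5 SD of the untreated control mean, on both duplicate plates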;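 note: plate controls were buffer only IC0 wells for no effect and SID17386958 at its maximal inhibitory level for full effect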
The depositor's hits bear a star; i = inactive; nt = not tested or not shown.

SMILES	KCNK3 block	hERG protect	KCNK9 block	Cl transport mod	KCNQ1 inh	KCNQ1 act	KCNK9 block conf	Kir2-1 spec	KCNK9 uninduced
CCOc1ccccc1N1CCN(C/C=C/c2ccc(N(C)C)cc2)CC1	i	-9	i	-1.1	i	i	i	i	i
Nc1c(S(=O)(=O)c2cccs2)c2nc3ccccc3nc2n1Cc1ccc2c(c1)OCO2	i	-3	-12*	0.48	i	i	32%*	i	40%*
COCCn1cnc2c(c1=O)c1nc3ccccc3nc1n2/N=C/c1cccc(OC)c1	i	-3	-9.7*	-0.0092	i	i	i	i	i
CC(C)Oc1ccc(C(=O)/C(=C\c2cccs2)c2nc3ccccc3o2)cc1	i	-12	i	0.58	i	i	i	i	i
Cc1ccc(N(CC(=O)N2CCN(c3ccc(F)cc3)CC2)S(=O)(=O)c2c(C)noc2C)cc1	i	-12	i	nt	i	i	nt	nt	nt
COc1ccc(C)cc1NC(=O)C(OC(=O)Cn1cnc2c1c(=O)n(C)c(=O)n2C)c1ccccc1 (stereo not drawn)	i	-15	i	nt	i	i	nt	nt	nt
CCN(C(=O)/C=C/c1ccccc1)C1CCCCC1	i	-10	i	nt	i	i	i	i	i
Cc1ccc(SCCNC(=O)c2ccc(C)c([N+](=O)[O-])c2)cc1	i	-15	i	nt	i	i	nt	nt	nt
CC(=O)Nc1ccc(Br)c2ccccc12	i	-11	i	-0.22	i	i	nt	nt	nt
O=c1c(Br)c(NCc2ccccc2)cnn1-c1ccc(F)cc1	i	-8	i	-0.71	i	i	nt	nt	nt
Cc1[nH]c2ccc(F)cc2c1CCN(Cc1cccnc1)C(=S)Nc1cccc(F)c1	i	-6	-9.1*	-0.21	i	i	42%*	i	44%*
Cc1nnc(-c2ccccc2)c(=O)n1/N=C/c1c(O)ccc2ccccc12	i	-6	-8.8*	-2.4	8*	i	38%*	i	34%*
COC(=O)c1c(NC(=O)CSc2nnc(Cn3nnc4ccccc43)n2C)sc(C)c1C	i	-4	i	-2.4	i	i	nt	nt	nt
CCOC(=O)c1c(Cc2cccc(Cl)c2)c[nH]c1C	i	-22	-10*	-0.76	6*	i	68%*	i	28%*
CCc1ccccc1NC1c2ccccc2C(=O)N1Cc1ccco1 (stereo not drawn)	i	-11	i	0.011	i	i	nt	nt	nt
CC(C)COc1ccc(CSCCNC(=S)Nc2ccccc2)cc1	i	-16	i	-0.69	9*	i	i	i	i
Cc1ccc(/C=C/C(=O)Nc2ccc(Oc3ccccc3)cc2)o1	i	-11	i	-2.5	i	i	i	i	i
CCCC(=O)Nc1sc2c(c1C#N)CCCC2	i	-11	i	0.91	i	i	nt	nt	nt
O=C(OCC(=O)N1CCCCCC1)c1ccc(Cl)c(S(=O)(=O)N2CCCC2)c1	i	-4	i	-1	i	i	i	i	i
Fc1ccccc1N1CCN(Cc2nc(-c3ccccc3)no2)CC1	i	-13	i	-0.68	i	i	i	i	i
COc1cc(C(=O)Oc2cccc(C)c2)cc(OC)c1OC	i	-9	i	0.67	i	i	nt	nt	nt
CCOC(=O)CSC1=C(C#N)C(c2ccccc2C)C2=C(CCCC2=O)N1 (stereo not drawn)	i	-4	i	-0.96	i	i	nt	nt	nt
O=C1C(=O)c2c(C(=O)c3ccccc3)coc2-c2ccccc21	i	-33	-15*	-4	7*	i	60%*	i	38%*
